The test system of one experiment is homomeric α9 nAChR. The note with it: cited from earlier work.
The target in the next experiment is α9α10^α9TM2TM3loop (Rattus norvegicus, UniProt P43144+Q9JLB5, A292S/P291A/S288I/S294N). The experiment is described as follows: ACh-evoked currents, two-electrode voltage-clamp in X. laevis oocytes. Format: cell-based. The settings on record: prolonged (1 min) ACh application. On the technique in general: In two-electrode clamp one electrode senses voltage and the other passes current.
α9α10^α9TM2TM3loop, sequence (P43144 26-479, stated change not applied): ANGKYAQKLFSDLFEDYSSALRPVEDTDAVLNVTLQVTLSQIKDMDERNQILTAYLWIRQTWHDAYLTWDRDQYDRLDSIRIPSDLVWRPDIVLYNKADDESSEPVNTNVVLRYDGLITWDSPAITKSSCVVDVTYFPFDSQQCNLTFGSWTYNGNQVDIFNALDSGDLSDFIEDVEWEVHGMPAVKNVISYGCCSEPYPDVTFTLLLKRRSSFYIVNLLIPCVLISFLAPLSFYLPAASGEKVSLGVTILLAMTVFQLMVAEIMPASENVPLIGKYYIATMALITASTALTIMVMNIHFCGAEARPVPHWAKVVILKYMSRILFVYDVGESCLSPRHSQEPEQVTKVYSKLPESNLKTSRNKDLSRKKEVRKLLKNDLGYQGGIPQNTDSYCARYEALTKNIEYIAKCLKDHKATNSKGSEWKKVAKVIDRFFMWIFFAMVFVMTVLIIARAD
α9α10^α9TM2TM3loop, sequence (Q9JLB5 25-447 S288I/P291A/A292S/S294N): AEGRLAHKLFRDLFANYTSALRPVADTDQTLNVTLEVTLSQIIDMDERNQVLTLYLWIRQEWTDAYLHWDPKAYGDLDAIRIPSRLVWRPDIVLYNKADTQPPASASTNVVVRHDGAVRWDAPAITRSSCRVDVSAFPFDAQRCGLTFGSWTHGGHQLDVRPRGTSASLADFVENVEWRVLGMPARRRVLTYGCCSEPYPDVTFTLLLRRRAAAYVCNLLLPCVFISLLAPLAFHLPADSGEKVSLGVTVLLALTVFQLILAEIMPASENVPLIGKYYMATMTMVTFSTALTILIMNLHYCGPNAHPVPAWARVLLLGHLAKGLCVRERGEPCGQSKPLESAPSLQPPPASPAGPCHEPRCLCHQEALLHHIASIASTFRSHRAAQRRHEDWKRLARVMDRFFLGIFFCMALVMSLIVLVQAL

A further experiment deals with α9E202Qα10. Put plainly: ACh-evoked currents, two-electrode voltage-clamp in X. laevis oocytes. In kind it is cell-based, rat. The settings on record: 1 mM ACh; α9E202Qα10 mutant receptor. In a few lines: (§1)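 Rat subunit cRNAs (0.01–1.0 ng in 50 nl water, 1:1 molar ratio when co-injected) were injected into stage V–VI X. laevis oocytes kept in Barth's solution at 18 °C. Oocytes were preloaded 3 h with 100 µM BAPTA-AM.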

Another experiment has as its system α9E72Qα10. Described as above. In kind it is cell-based, rat. The settings on record: 1 mM ACh; α9E72Qα10 mutant receptor. In a few lines:
as §1

The test system of another experiment is α9^α10TM2TM3loop. The description is as above. In kind it is cell-based, rat. The settings on record: 1 mM ACh; α9^α10TM2TM3loop injected alone or co-injected with α9. In a few lines: as §1
Another experiment has as its target α9α10 nAChR (Rattus norvegicus, UniProt P43144+Q9JLB5). The note with it: prolonged ACh application; cited from earlier work.

A word on the EC50: it is the concentration needed to bring the measured effect to its halfway point.

α9α10 nAChR, sequence (P43144 26-479): as the sequence (P43144 26-479, stated change not applied) above
α9α10 nAChR, sequence (Q9JLB5 25-447): as the sequence (Q9JLB5 25-447 S288I/P291A/A292S/S294N) above, with I264S, A267P, S268A, N270S counted along it

Take `CC(=O)OCC[N+](C)(C)C` [ACh, Acetylcholine]: the “maximal amplitude of responses” value with homomeric α9 nAChR (100 µM ACh, absence of extracellular Ca^2+) is 182 ± 20 nA. Further, the 50% effective concentration (EC50) in the experiment with homomeric α9 nAChR (ACh concentration-response, ref 45 (Verbitsky et al. 2000)) is 11.4 ± 0.8 µM. The figures for the “remaining current after 20 s of the peak response to ACh” value in the experiment on homomeric α9 nAChR (prolonged application of a high ACh concentration), at α9α10^α9TM2TM3loop and at α9α10 nAChR were 94.9 ± 1.6%, 61.9 ± 4.6% and 57.1 ± 4.3%, respectively. Besides, the “response to ACh (in words)” value with α9E202Qα10 is “failed to respond”; with α9E72Qα10 it was “failed to respond”; in the experiment with α9^α10TM2TM3loop, “did not render functional receptors”.
